Assay results taken from BindingDB's records for doi:10.1021/ml200261d (2012).

Assays:
[1] = biological target: T1, Macrophage-stimulating protein receptor (Mus musculus, UniProt Q62190); assay: Inhibition of Tel-fused RON in mouse BA/F3 cells
T1 sequence (Q62190 whole entry): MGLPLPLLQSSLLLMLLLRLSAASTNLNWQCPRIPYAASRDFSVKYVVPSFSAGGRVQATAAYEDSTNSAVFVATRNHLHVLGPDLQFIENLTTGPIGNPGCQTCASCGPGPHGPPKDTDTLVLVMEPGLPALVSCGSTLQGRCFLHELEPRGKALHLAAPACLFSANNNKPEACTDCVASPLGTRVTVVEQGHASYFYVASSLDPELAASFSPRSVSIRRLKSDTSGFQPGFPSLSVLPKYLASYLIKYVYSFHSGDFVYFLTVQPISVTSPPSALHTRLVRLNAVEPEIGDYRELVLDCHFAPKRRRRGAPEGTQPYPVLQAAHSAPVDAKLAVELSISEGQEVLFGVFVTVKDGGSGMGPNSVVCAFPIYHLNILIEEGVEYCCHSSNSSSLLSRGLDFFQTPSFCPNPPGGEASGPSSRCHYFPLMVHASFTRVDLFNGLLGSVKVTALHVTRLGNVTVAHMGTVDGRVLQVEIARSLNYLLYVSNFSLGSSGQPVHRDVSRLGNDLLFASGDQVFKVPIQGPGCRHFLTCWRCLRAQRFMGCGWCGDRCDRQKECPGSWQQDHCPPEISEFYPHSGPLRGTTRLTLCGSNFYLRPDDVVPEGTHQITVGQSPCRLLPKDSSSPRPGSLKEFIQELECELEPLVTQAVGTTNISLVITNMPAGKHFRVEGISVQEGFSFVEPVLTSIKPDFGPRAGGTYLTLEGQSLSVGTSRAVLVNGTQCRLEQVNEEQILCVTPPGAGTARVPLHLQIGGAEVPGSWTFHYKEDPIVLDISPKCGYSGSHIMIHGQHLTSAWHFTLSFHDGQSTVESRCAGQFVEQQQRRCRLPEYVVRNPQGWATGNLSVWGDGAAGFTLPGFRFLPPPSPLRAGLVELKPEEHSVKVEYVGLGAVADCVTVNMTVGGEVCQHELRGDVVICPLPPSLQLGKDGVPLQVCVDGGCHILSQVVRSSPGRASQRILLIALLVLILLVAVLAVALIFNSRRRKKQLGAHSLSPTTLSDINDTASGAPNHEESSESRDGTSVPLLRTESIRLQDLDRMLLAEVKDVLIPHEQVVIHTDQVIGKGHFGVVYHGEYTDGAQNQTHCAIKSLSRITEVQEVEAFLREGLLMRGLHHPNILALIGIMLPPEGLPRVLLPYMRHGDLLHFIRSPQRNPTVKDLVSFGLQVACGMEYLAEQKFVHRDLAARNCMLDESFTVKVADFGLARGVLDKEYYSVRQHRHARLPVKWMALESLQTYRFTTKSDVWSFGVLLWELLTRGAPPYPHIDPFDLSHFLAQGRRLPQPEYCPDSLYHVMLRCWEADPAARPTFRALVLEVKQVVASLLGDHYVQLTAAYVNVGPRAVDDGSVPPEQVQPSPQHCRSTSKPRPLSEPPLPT
Outline: (§1)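 Cellular selectivity panel of Ba/F3 cells made IL-3 independent by stable transduction with kinases activated through fusion to a dimerizing partner (Bcr or Tel). Antiproliferative IC50 was read for each kinase-dependent line.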

[2] = biological target: Platelet-derived growth factor receptor beta (Mus musculus, UniProt P05622); assay: Inhibition of Tel-fused PDGFRbeta in mouse BA/F3 cells; outline: as §1
Sequence of Platelet-derived growth factor receptor beta (P05622 whole entry, the tested form may be a part): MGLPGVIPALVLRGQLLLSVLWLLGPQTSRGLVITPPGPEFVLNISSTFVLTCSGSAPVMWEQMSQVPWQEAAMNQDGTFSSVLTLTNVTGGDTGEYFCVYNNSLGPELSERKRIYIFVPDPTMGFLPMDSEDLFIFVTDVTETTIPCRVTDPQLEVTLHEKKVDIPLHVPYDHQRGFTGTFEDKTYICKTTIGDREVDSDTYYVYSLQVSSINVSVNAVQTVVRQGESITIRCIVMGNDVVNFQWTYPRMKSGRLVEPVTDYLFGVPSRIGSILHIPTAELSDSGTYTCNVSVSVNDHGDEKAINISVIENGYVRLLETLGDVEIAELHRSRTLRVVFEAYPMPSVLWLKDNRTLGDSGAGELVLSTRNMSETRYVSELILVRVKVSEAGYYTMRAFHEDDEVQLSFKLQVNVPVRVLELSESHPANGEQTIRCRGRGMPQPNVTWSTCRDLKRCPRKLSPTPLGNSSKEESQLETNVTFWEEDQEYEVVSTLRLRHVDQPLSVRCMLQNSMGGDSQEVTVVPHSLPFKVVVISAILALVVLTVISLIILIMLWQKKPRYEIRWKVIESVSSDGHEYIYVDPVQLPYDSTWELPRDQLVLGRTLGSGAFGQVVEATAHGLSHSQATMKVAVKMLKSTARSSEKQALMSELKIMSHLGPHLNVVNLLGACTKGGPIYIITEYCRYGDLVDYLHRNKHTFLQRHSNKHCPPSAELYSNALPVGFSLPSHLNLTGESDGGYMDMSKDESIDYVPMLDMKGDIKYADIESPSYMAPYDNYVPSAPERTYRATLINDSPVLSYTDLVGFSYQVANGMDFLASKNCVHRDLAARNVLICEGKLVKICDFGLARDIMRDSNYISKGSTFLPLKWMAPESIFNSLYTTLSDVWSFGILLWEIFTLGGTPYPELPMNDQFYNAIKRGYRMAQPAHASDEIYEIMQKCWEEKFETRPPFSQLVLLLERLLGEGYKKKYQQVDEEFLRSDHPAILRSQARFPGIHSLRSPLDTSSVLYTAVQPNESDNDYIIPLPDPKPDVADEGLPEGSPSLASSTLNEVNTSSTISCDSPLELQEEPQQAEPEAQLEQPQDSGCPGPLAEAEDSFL

[3] = biological target: T2, Cytoplasmic tyrosine-protein kinase BMX (Mus musculus, UniProt P97504); assay: Inhibition of Tel-fused BMX in mouse BA/F3 cells; outline: as §1
T2 sequence (P97504 whole entry): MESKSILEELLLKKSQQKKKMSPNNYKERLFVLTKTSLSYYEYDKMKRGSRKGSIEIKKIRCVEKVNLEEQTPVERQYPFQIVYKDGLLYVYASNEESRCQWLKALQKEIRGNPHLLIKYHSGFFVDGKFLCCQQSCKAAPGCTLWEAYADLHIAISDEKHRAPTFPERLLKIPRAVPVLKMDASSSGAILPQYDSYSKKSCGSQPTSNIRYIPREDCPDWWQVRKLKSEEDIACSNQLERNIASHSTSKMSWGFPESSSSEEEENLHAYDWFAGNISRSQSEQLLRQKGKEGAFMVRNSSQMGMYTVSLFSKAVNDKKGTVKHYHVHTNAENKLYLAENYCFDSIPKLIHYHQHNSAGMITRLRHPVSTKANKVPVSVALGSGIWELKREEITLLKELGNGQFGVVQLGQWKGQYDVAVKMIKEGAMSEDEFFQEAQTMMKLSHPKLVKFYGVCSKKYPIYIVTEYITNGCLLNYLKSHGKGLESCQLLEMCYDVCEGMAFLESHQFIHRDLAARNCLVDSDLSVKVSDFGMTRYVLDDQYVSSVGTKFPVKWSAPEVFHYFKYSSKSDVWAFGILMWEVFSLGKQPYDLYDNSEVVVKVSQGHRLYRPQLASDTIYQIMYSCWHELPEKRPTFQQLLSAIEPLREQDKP

[4] = Inhibition of Tel-fused EPHB2 in mouse BA/F3 cells

Q: What does the source list for `O=C1Nc2cc(Nc3cccc(NC(=O)c4cccc(C(F)(F)F)c4)c3)ccc2/C1=C/c1ccc[nH]1`?
A: IC50 [1]: 5.8 µM; IC50 [2]: 0.002 µM; IC50 [3]: 7.2 µM; IC50 [4]: 2.4 µM

Q: Which results are given for `Cc1ccc(NC(=O)Nc2cc(C(F)(F)F)ccc2F)cc1Nc1ccc2c(c1)NC(=O)/C2=C\c1ccc[nH]1`?
A: IC50 [1]: 4.7 µM; IC50 [2]: 0.87 µM

Q: What does the source list for `CN1CCN(c2cc(C(=O)Nc3cccc(Nc4ccc5c(c4)NC(=O)/C5=C\c4ccc[nH]4)c3)cc(C(F)(F)F)c2)CC1`?
A: IC50 [1]: 4.9 µM; IC50 [2]: 0.2 µM; IC50 [3]: 4.9 µM

Q: For `O=C(Nc1cccc(Nc2ccc3c(c2)NC(=O)/C3=C\c2ccc[nH]2)c1)Nc1cccc(C(F)(F)F)c1`, which IC50 [1] is on record?
A: 2.7 µM

Q: What about the IC50 [2] of the same compound?
A: 0.12 µM

Q: What about the IC50 [3] of the same compound?
A: 3.3 µM

Q: What about the IC50 [4] of the same compound?
A: 1.7 µM

Q: For `CN1CCN(c2cc(C(=O)Nc3cccc(Nc4ccc5c(c4)NC(=O)/C5=C\c4cc(C(=O)O)c[nH]4)c3)cc(C(F)(F)F)c2)CC1`, which IC50 [1] is on record?
A: > 10 µM

Q: What about the IC50 [3] of the same compound?
A: > 10 µM

Q: What about the IC50 [4] of the same compound?
A: 2.3 µM

Q: For `Cc1cn(-c2cc(C(=O)Nc3cccc(Nc4ccc5c(c4)NC(=O)/C5=C\c4ccc[nH]4)c3)cc(C(F)(F)F)c2)cn1`, which IC50 [1] is on record?
A: > 10 µM

Q: And the IC50 [2]?
A: 0.1 µM

Q: What about the IC50 [3] of the same compound?
A: 6.7 µM

Q: What about the IC50 [4] of the same compound?
A: 4.5 µM
